# Bioassay records deposited in PubChem BioAssay by The Scripps Research Institute Molecular Screening Center.
# An excerpt weighted towards active compounds, which were near 1.2% of everything screened.
# PP1 inh – PP1-alpha phosphatase inhibitors, primary screen, counter-screen for PP5 inhibitor project, biochemical, fluorescence, OMFP substrate, single point | Serine/threonine-protein phosphatase PP1-alpha catalytic subunit (Homo sapiens), P62136 | purified PP1alpha | inhibition, % at 6.7 µM | hit rate 0.9% among 320,000 | AID 2235, 2010;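 active means inhibition above the mean inhibition of all tested compounds plus 3 SD, computed separately for each screening campaign, cut at about 15% in these data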
# Target sequence (P62136 whole entry, looked up): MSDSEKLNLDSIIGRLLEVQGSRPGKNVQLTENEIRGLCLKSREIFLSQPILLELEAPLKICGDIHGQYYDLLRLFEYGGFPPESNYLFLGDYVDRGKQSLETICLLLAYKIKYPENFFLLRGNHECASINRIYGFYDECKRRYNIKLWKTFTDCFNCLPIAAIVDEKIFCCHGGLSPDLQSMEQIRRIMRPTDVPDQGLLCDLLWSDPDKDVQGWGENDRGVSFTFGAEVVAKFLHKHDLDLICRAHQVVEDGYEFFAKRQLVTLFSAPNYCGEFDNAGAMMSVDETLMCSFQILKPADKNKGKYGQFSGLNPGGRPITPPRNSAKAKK
# procasp3 activ – activators of human procaspase-3 D3A mutant, primary screen, biochemical, absorbance, PC-3 D3A mutant, single concentration | activation, % at 8.5 µM | Caspase-3 (Homo sapiens), P42574 | hit rate 0.11% among 330,000 | recombinant procaspase-3 D3A, Ac-DEVD-pNA absorbance 405 nm | AID 463141, 2010;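 active means activation above the mean of all tested compounds plus 3 SD, cut at about 21% in these data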;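 further: 0% = DMSO alone and 100% = DMSO wells spiked with extra 5 µM PC-3 D3A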
# Target sequence (P42574 whole entry D9A/D28A/D175A): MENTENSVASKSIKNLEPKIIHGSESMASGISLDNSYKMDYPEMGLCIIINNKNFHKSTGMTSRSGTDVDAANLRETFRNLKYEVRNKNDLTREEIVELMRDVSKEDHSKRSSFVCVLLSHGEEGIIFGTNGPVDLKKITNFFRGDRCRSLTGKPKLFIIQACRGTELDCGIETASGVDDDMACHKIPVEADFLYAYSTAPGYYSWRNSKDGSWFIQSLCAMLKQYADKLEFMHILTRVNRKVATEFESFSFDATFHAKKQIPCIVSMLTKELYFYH
#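 Assay system: Autoprocessing-dead procaspase-3 D3A mutant enzyme; also added: Ac-DEVD-pNA; doses: one concentration, 8.5 µM nominal, 0.8% DMSO; times: 1 h compound preincubation, 2 h substrate hydrolysis at 25 °C; technique: 405 nm absorbance of p-nitroaniline, reads at 0 and 120 min; measure: % activation between DMSO and enzyme-spiked controls; repeats: single replicate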
# PP5 inh – PP5 phosphatase inhibitors, primary screen, biochemical, fluorescence; Serine/threonine-protein phosphatase 5 (Homo sapiens), P53041; purified PP5c, OMFP substrate fluorescence; inhibition, % at 6.7 µM; hit rate 0.18% among 320,000; AID 1987, 2009;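 active means inhibition above the campaign's mean inhibition across all tested compounds plus 3 SD, cut at about 9.5% in these data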;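 further: 0% = DMSO only and 100% = 100 µM cantharidin control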
# proCasp7 act – procaspase-7 activators, primary screen, counter-screen for procaspase-3 activator project, biochemical, absorbance, HTS, human; Caspase-7 (Homo sapiens), P55210; recombinant procaspase-7, Ac-DEVD-pNA absorbance 405 nm; D23A/D198A/D206A triple mutant, cannot self-cleave; scale: DMSO 0, 5 µM enzyme 100; activation, % at 8.5 µM; hit rate 0.093% among 330,000; AID 463210, 2010;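 active means percent activation above the screen-wide mean plus 3 SD, cut at about 25% in these data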
#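 buffer or medium = Zinc-free HEPES/NaCl buffer, pH 7.4 | material = Procaspase-7 triple mutant (PC-7 D3A) | input = 2 µM procaspase-7 mutant as dispensed | signal = Epi-absorbance of released pNA at 405 nm, two timepoints | timing = 1 h preincubation, 2 h reaction | replicates = singlicate compound testing | evaluation = % activation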
# PP1 confirm – PP1 phosphatase inhibitors, confirmation, biochemical, fluorescence, OMFP substrate, triplicate; hit rate 52% among 1,900; purified PP1alpha; inhibition, % at 6.7 µM; shares compounds with PP1 inh;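 active means mean PP1 inhibition above a set limit taken from the earlier primary screen, cut at about 15% in these data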
# PP5 inh counter – PP5 phosphatase inhibition by PP1 hits, confirmation, counter-screen for PP1 inhibitor project, biochemical, fluorescence, triplicate | purified PP5c, OMFP fluorescence | hit rate 4% among 1,900 | inhibition, % at 6.7 µM | shares compounds with PP1 inh | AID 2360, 2010;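 active means mean PP5 inhibition over triplicate wells above about 9.5% taken from the earlier PP1 screen, limit read from the data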
# An asterisk follows results filed as active; / = not tested or not shown.
SMILES,PP1 inh,procasp3 activ,PP5 inh,proCasp7 act,PP1 confirm,PP5 inh counter
CCOC(=O)Cc1cc(=O)n2[nH]c(C)c(-c3ccc(OC)cc3)c2n1,13,-4,-3,3,/,/
O=C(NC1CCCC1)c1ccc2nc(-c3ccco3)c(-c3ccco3)nc2c1,19*,-18,-2,-14,3,2
CCc1cc(=O)oc2cc(C)c(CN3CCCC3)c(O)c12,22*,-4,0,6,2,-2
Cc1ccc(-c2nn(-c3ccccc3)cc2/C=C(\C#N)C(=O)NCc2ccccc2)cc1,-2,0,-1,0,/,/
COc1ccc(S(=O)(=O)N2CCN(C(=O)CCOc3ccccc3)CC2)cc1OC,-1,-7,1,-1,/,/
Brc1cccc(CNCC2CCCO2)c1 (stereo unspecified),7,0,1,1,/,/
Cc1noc(/C=C/c2ccco2)c1S(=O)(=O)N1CCC(C(=O)NC(C)c2ccccc2)CC1 (stereo unspecified),5,-11,4,-7,/,/
CC(Oc1ccc(F)cc1)C(=O)Nc1nc(-c2ccccn2)cs1 (stereo unspecified),21*,-2,0,8,32*,0
COc1ccc(-c2cc(=O)oc3cc(OCC(=O)N4C[C@H]5C[C@@H](C4)c4cccc(=O)n4C5)ccc23)cc1,13,-1,0,8,/,/
Cc1cc(C)cc(NC(=O)C2C3C=CC4(O3)C2C(=O)N(CCCN(C)C)C4C(=O)NC2CCCC(C)C2C)c1 (stereo unspecified),0,4,3,2,/,/
COc1ccc(-c2noc3c2-c2nc(-c4ccc(Br)cc4)sc2CC3)cc1,1,7,0,4,/,/
NC(N)=N/N=C/c1ccc(OCc2ccccc2)c(OCc2ccccc2)c1,35*,2,6,-8,35*,3
CC(C)(Oc1ccc(Cl)cc1)C(=O)NCc1ccc(S(N)(=O)=O)cc1,-1,-2,0,-3,/,/
O=C(CSc1nc2ccccc2c(=O)n1Cc1ccccc1)Nc1ccc(Br)cc1C(=O)O,20*,0,3,-3,15*,4
COC(=O)c1cc(COC(=O)CNC(=O)c2ccc(Br)cc2)oc1C,/,-3,/,10,/,/
Cc1ccc(C)c(CN2C(=O)C3CCCN3c3ccc(S(=O)(=O)N4CCOCC4)cc32)c1 (stereo unspecified),22*,6,3,4,22*,0
Cc1cc(N/N=C/c2ccc(O)cc2O)nc(N2CCOCC2)n1,0,-3,1,4,/,/
CN(CC1CCCO1)S(=O)(=O)c1ccc(C(=O)Nc2nc(-c3ccccn3)cs2)cc1 (stereo unspecified),29*,3,1,3,28*,-3
COc1cccc(=O)c2c(C)n(CC(=O)c3ccccc3)c(C)c12,23*,-3,1,-5,0,-4
CCCCn1c(SCC(=O)NCc2ccco2)nc2c(sc3ccccc32)c1=O,22*,0,-2,5,24*,-2
O=C(Nc1nc(-c2ccccn2)cs1)c1cccc(-n2cnnn2)c1,27*,-2,-1,5,21*,-2
COc1ccccc1NC(=O)C/C(N)=N/OCC(=O)Nc1cccc(Cl)c1,/,-1,/,7,/,/
COc1ccc(C(=O)Nc2ccc(N3CCCCCC3)cc2)cc1S(=O)(=O)N1CCOCC1,0,-2,3,-9,/,/
COc1cc(/C=C2\SC(=S)N(CCCCC(=O)O)C2=O)ccc1OS(=O)(=O)c1ccc(C)cc1,31*,-11,1,-25,29*,3
Cc1ccc(S(=O)(=O)CCC(=O)OCC(=O)c2ccc(F)cc2)cc1,31*,-6,0,-8,1,0
SMILES,PP1 inh,procasp3 activ,PP5 inh,proCasp7 act,PP1 confirm,PP5 inh counter
Cc1ccc(S(=O)(=O)Nc2ccccn2)cc1[N+](=O)[O-],0,0,-1,5,/,/
CC(C)c1ccc(NC(=O)Nc2cc3sccc3n2C)cc1,18*,-4,4,-14,2,-6
CCN1C(=O)C(=Cc2cccc(OC)c2Oc2ccc([N+](=O)[O-])cc2[N+](=O)[O-])SC1=S,-2,-14,-4,-4,/,/
O=C1[C@@H](Oc2ccccc2)[C@@H](c2cnc3ccccc3c2)N1c1ccccc1,/,5,/,13,/,/
CCOc1ccc(N/C=C/C(=O)c2ccc(OC)c(OC)c2)cc1,5,-1,1,4,/,/
CCCCC1CCC(C(=O)N(CCOC)c2c(N)n(CC(C)C)c(=O)[nH]c2=O)CC1 (stereo unspecified),-3,4,0,4,/,/
C=CCOC(=O)C1=C(C)NC(SCC(=O)Nc2ccc(C)c(Cl)c2)=C(C#N)C1c1ccco1 (stereo unspecified),19*,-3,1,-9,7,2
COc1ccc(O[C@H]2C=C[C@@H](c3ccccc3)O[C@@H]2COC(=O)CC/C(C)=N/OC[C@@H](O)COCc2ccco2)cc1,6,-2,4,-2,/,/
COc1ccc(-n2c3c(cc(C(=O)NNc4ccccc4C)c2=O)C(=O)CC(C)(C)C3)cc1,18*,-1,1,4,1,-3
Cn1cccc1-c1cc(C(=O)N/N=C/c2cc(Br)ccc2O)[nH]n1,21*,-53,1,-77,22*,-4
O=C(O)c1ccc(S(=O)(=O)N(Cc2ccccc2)Cc2ccccc2)cc1,-2,-9,-3,19,/,/
O=C(CC1S/C(=N/N=C/c2c[nH]c3ccc(OCc4ccccc4)cc23)NC1=O)Nc1ccccc1 (stereo unspecified),24*,-1,3,-3,24*,-6
CCCCCN(C(=O)CCC(=O)OC(C)C(=O)NCc1ccccc1)c1c(N)n(CCCC)c(=O)[nH]c1=O (stereo unspecified),-8,-4,0,3,/,/
CC(C)C(=O)NC(c1ccccc1)c1cc([N+](=O)[O-])c2cccnc2c1O (stereo unspecified),29*,-14,3,-16,13,11*
Cc1ccc(C(C)C)c(OCc2ccc(C(=O)N/N=C/c3ccc(O)cc3O)cc2)c1,26*,-15,2,-31,34*,-2
Cc1cc(C(=O)COC(=O)c2ccc[nH]c2=O)c(C)n1-c1ccccc1F,3,1,0,3,/,/
COc1ccc(CC(=O)Nc2c3c(nn2-c2ccccc2C)CS(=O)C3)cc1 (stereo unspecified),22*,3,0,10,1,-1
CC(/C=C1\SC(=S)N(CCCC(=O)Nc2ccc(C(=O)O)cc2)C1=O)=C\c1ccccc1,19*,-7,-3,-11,11,-4
Cc1ccc(C(c2cc(Cl)c3cccnc3c2O)N2CCN(C)CC2)cc1 (stereo unspecified),27*,-7,5,-11,11,-3
Cc1ccc(NC(=O)Cc2nc(CCl)cs2)cc1,-3,3,-3,-5,/,/
